Experimental data pooled from the literature.
Compare with care: the assays were run in different laboratories.
Target: Dual specificity mitogen-activated protein kinase kinase 4 (MAP2K4, Homo sapiens, UniProt P45985)
One construct used (P45985 1-399): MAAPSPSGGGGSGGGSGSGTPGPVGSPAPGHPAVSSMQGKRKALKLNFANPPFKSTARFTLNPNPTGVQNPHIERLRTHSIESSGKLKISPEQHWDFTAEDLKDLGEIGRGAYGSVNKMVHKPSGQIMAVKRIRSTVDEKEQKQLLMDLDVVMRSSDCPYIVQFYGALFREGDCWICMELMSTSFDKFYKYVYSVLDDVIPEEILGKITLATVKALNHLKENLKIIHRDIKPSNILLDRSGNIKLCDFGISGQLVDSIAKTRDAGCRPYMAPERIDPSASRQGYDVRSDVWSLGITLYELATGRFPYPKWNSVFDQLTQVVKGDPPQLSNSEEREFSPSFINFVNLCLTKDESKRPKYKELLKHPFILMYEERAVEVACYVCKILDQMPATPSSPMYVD

With `COc1cnc(Nc2cccc(S(N)(=O)=O)c2)nc1N1CCN(c2ccccc2)CC1` the remaining binding was 99% (binding; competition with immobilised ligand; 1 µM).
`c1cnn2ncc(-c3ccnc(N4CCC45COC5)n3)c2c1` has a remaining binding of 62% (binding; 1 µM).
With `O=C(Nc1c[nH]nc1C(=O)NC1CCNCC1)c1cc(F)cc(F)c1` the remaining binding was 94% (binding; competition with immobilised ligand; 1 µM).
`O=C(NCCCN1CCOCC1)c1ccc(Nc2nccc(-c3cc4ccccc4s3)n2)cc1` gave a remaining binding of 69% (binding; competition with immobilised ligand; 1 µM).
`CN(c1nccc(-c2cnn3ncccc23)n1)C1CC1` gave a remaining binding of 100% (binding; 1 µM).
`O=C(c1ccc(Nc2nccc(-c3cc4ccccc4s3)n2)cc1)N1CCC(N2CCCC2)CC1` gave a remaining binding of 78% (binding; competition with immobilised ligand; 1 µM).
For `Nc1c(C(=O)NCc2ccc(C(=O)NCCCC3CCCCC3)cc2)cnn1-c1ccccc1`, the remaining binding was 100% (cell-free assay; competition with immobilised ligand; 0.1 µM).
With `C=CC(=O)N1CCC(C(=O)NCC(=O)N2CCN(c3nc(-c4cnc(N)nc4C(F)F)nc(N4CCOCC4)n3)CC2)CC1` the remaining binding was 100% (binding; competition with immobilised ligand; 1 µM).
For `CN(C)c1nccc(-c2cnc3ncccn23)n1`, the remaining binding was 84% (binding; 1 µM).
`COc1ncc2cc3ccccc3nc2c1C#N` has a remaining binding of 100% (cell-free assay; competition with immobilised ligand; 5 µM).
The remaining binding of `CC(=O)N1CCC(c2ccc(C(=O)NC3=NCCN3)cc2C(F)(F)F)CC1` is reported as 100% (cell-free assay; competition with immobilised ligand; 1 µM).
`N[C@@H]1CCN(c2nccc(-c3cnn4ncccc34)n2)C1` gave a remaining binding of 99% (binding; 1 µM).
With `CO[C@H]1CC[C@H](CNc2ccc(S(=O)(=O)NC(=O)c3ccc(N4CCN(CC5=C(c6ccc(Cl)cc6)CC(C)(C)CC5)CC4)cc3Oc3cnc4[nH]ccc4c3)cc2[N+](=O)[O-])CC1` the remaining binding was 98% (cell-free assay; competition with immobilised ligand; 1 µM).
For `CN(C)c1nccc(-c2cnn3ncccc23)n1`, the remaining binding was 81% (binding; 1 µM).
The remaining binding of `O=C1CCc2cc(Nc3cc(OC4CCOCC4)c([N+](=O)[O-])cc3Cl)ccc2N1` is reported as 100% (cell-free assay; competition with immobilised ligand; 1 µM).
`C[C@@H]1CCN(c2nccc(-c3cnn4ncccc34)n2)C1` gave a remaining binding of 69% (binding; 1 µM).
`Cn1cc(Cl)c2c(Oc3c(F)cc(Nc4cc(Cl)nc(N)n4)cc3F)ccnc21` gave a remaining binding of 80% (cell-free assay; competition with immobilised ligand; 0.1 µM).
`O=C(c1ccc(Nc2ncc(Cl)c(-c3ccc(Cl)s3)n2)cc1)N1CCC(N2CCCC2)CC1` has a remaining binding of 42% (binding; competition with immobilised ligand; 1 µM).
`Cc1cc(C)c(-n2ccn3nc(-c4cccnc4)cc23)cc1NC(=O)c1cc(C#N)cc(S(F)(F)(F)(F)F)c1` has a remaining binding of 74.7% (cell-free assay; competition with immobilised ligand; 0.1 µM).
For `CNC(=O)[C@@H]1CC[C@@H](n2c(-c3ccc4cnccc4c3)nc3ccc(C(=O)NCc4cccc(C(N)=O)c4)cc32)C1`, the remaining binding was 100% (binding; competition with immobilised ligand; 1 µM).
